# TRPML3 agonist = activates the human TRPML3 channel | Q8TDD5 | HEK293 TRPML3-YFP, Fluo-8 calcium fluorescence; 100% = the carbachol control signal | activation, % at 3 µM | hit rate 0.29% among 220,000 | AID 1448;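 active = activation above its plate's cutoff, the mean activation of the plate's test wells plus 3 SD, cut at about 12% in these data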;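 also: 0% = DMSO only wells and 100% = carbachol wells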
# Target sequence (Q8TDD5 whole entry, looked up): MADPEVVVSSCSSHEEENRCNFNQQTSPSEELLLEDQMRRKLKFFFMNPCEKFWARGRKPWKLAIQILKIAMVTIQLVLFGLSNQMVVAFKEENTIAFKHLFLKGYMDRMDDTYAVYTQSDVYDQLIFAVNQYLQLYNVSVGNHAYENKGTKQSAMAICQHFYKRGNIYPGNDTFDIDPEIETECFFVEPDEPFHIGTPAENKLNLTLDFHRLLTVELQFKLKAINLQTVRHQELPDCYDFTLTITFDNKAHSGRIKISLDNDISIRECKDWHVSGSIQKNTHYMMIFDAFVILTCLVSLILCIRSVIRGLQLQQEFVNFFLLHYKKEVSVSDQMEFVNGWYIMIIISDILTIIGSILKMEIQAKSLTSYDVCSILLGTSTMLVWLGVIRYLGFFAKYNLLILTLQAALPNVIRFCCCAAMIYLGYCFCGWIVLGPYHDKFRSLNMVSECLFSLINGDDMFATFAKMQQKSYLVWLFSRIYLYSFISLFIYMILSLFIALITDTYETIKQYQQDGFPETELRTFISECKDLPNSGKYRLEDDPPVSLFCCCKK
#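 Test system: HEK293 cells stably carrying human TRPML3-YFP; Doses: single dose, 3 µM final nominal compound, 0.3% DMSO final; Schedule: dye loading 1 h 37 °C then 30 min ambient, 125 s read; Technique: Fluo-8 calcium fluorescence; Benchmarks: high control carbachol 87 µM, low control DMSO.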
# CRFR2-BP antag = CRF-BP/CRF-R2 complex antagonism; HEK293 CRF-R2/CRF-BP, CRF-induced calcium fluorescence; inhibition, % at 11.8 µM; hit rate 0.59% among 350,000; AID 588475;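 active = inhibition of the ligand-induced calcium signal above about 50% at the single tested concentration, limit read from the data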
# GPR7 antagonist = blocks human GPR7 receptor signaling; P48145; GPR7-expressing cells, fluorescence antagonist assay; inhibition, % at 4.4 µM; hit rate 1.1% among 290,000; AID 1861; in the data active = inhibition above about 16%, passing the limit was not always enough;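 also: cells stimulated with the agonist NPW; 0% = agonist with vehicle and 100% = vehicle without agonist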
# CRFR2-BP ag = CRF-BP/CRF-R2 complex agonism. AID 588473. HEK293 CRF-R2/CRF-BP, calcium dye fluorescence (FLIPR); percent of saturating CRF peptide response. activation, % at 13.2 µM. hit rate 0.46% among 350,000;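 active = activation of at least 50%, plus an integration ratio under a set limit after plate pattern correction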;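 also: plate controls were neutral control wells without compound for no effect and CRF at EC100 for full effect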
# TRPN1 ag = zebrafish TRPN1 (NompC) channel agonism; HEK293 zebrafish TRPN1-YFP, Fluo-8 calcium fluorescence; 100% = response to 87 µM carbachol; activation, % at 3 µM; hit rate 0.18% among 220,000;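 active = activation above its plate's cutoff, the mean activation of test wells on that plate plus 3 SD, cut at about 19% in these data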;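 also: 0% = DMSO alone and 100% = 87 µM carbachol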
#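 Material – zebrafish TRPN1-YFP in HEK293 cells · Doses – 3 µM single point · Schedule – dye 1 h 37 °C plus 30 min RT · Signal – Fluo-8 calcium fluorescence, excitation 470-495 nm, emission 515-575 nm · Read-out – % activation versus carbachol response · Control set – carbachol high, DMSO low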
# TRPN1 counter = activates zebrafish TRPN1, counter-screen for TRPML3 agonists. activation, % at 3 µM. HEK293 zebrafish TRPN1-YFP, Fluo-8 calcium fluorescence; scaled: carbachol wells 100%, DMSO wells 0%. AID 1525. hit rate 10% among 310. shares compounds with TRPML3 agonist;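 active = mean activation over replicates above a set limit taken from the earlier TRPN1 channel primary screen, cut at about 19% in these data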;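 also: 100% = carbachol and 0% = 0.3% DMSO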
# TRPML3 confirm = human TRPML3 agonism, confirmation; shares compounds with TRPML3 agonist; HEK293 TRPML3-YFP, Fluo-8 calcium fluorescence; 100% set by carbachol, 0% by DMSO; activation, % at 3 µM; AID 1526; hit rate 80% among 310;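 active = activation above a set limit derived from the earlier primary screen, cut at about 12% in these data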
# Numbers without * were called inactive; . = not tested or not shown. Shown are actives, neighbours in structure and some others; about 2% of the full set was active somewhere.
SMILES,TRPML3 agonist,CRFR2-BP antag,GPR7 antagonist,CRFR2-BP ag,TRPN1 ag,TRPN1 counter,TRPML3 confirm
COc1ccc(Cl)cc1C(=O)CSc1nnnn1C1CCCC1,74*,20,17,-2,-1,-1,51*
CN(C1CCCCC1)S(=O)(=O)c1cccc(C(=O)OCC(=O)NC2CCCc3ccccc32)c1 (configuration not stated),70*,-17,-2,-1,4,4,61*
COc1ccc(S(=O)(=O)N2CCCCCC2)cc1N(C)S(=O)(=O)c1ccc(C)cc1,55*,-5,10,1,2,2,49*
CC(C)CC(=O)Nc1ccnn1C1CCN(C(=O)c2ccc(F)cc2Cl)CC1,.,3,-1,1,.,.,.
S=C(NCCc1ccccc1)Nc1ccccc1Cl,0,14,1,-2,1,.,.
O=c1cc(-c2ccccc2Cl)oc2ccc([N+](=O)[O-])c(O)c12,1,-4,-4,-2,0,.,.
O=C(OCC(=O)N1CCCCC1)c1cccs1,.,-15,.,2,.,.,.
CC(=O)c1ccc2noc(-c3ccccc3)c2c1,1,22,-4,3,2,.,.
COc1ccc(C(=O)O)cc1S(=O)(=O)Nc1ccc(N2CCCCC2)cc1,.,-7,.,1,.,.,.
COc1ccc(S(=O)(=O)N2CCCCC2)cc1NC(=O)CCCOc1ccc(C)cc1,.,-1,.,0,.,.,.
COc1cc(C)ccc1S(=O)(=O)N1CCCCCC1,94*,15,3,-2,1,0,34*
Cc1ccc(SCC(=O)OC(C)C(=O)Nc2ccc(S(N)(=O)=O)cc2)cc1C (configuration not stated),.,13,.,0,.,.,.
CCOC(=O)C1CCN(C(=O)C(C)N(c2ccc(Oc3ccccc3)cc2)S(C)(=O)=O)CC1 (configuration not stated),22*,24,-7,0,9,8,18*
COC(=O)c1cc(-c2ccc(S(=O)(=O)N3CCCCC3)cc2)c(C(F)(F)F)s1,16*,-24,-1,4,0,-1,19*
CC[n+]1c(/C=C/N(C)c2ccccc2)oc2ccc(Cl)cc21,0,15,-8,2,0,.,.
CC(=O)Nc1nc(-c2ccc3c(c2)CCN3S(C)(=O)=O)cs1,1,7,1,-1,2,.,.
CN(C)S(=O)(=O)c1cccc(NC(=O)c2ccc(S(=O)(=O)N3CCCC3)cc2)c1,.,50,.,6,.,.,.
CC(=O)CSc1ccc(-c2nc3ccccc3[nH]2)cn1,.,9,-11,2,.,.,.
CCOc1ccc(S(=O)(=O)N2CCCCC2)c(C)c1C,84*,-7,-11,-2,-1,-2,77*
FC(F)Sc1ccc(NC(=S)NC2CCCC2)cc1,12*,9,-8,4,17,20*,7
Cc1ccc(S(=O)(=O)N2CCC(=O)N(C(COCc3ccc(C(F)(F)F)cc3)C(C)C)CC2)cc1 (configuration not stated),55*,-28,-16,4,1,0,77*
COc1ccc(OC)c(N(CC(=O)N2CCCCC2)S(=O)(=O)c2ccc(OC)c(OC)c2)c1,88*,-21,-8,3,0,2,105*
CN(c1ccc(OCc2nnc(-c3ccccc3)o2)cc1)S(=O)(=O)c1ccccc1,40*,23,-7,1,1,2,37*
CC1CCN(S(=O)(=O)c2ccc3ccccc3c2)CC1,22*,-19,-16,1,0,0,43*
CC(OC(=O)CCN=C1NS(=O)(=O)c2ccccc21)C(=O)Nc1ccc(S(N)(=O)=O)cc1 (configuration not stated),.,-6,.,2,.,.,.
SMILES,TRPML3 agonist,CRFR2-BP antag,GPR7 antagonist,CRFR2-BP ag,TRPN1 ag,TRPN1 counter,TRPML3 confirm
CCn1c(C)nc2cc(C(=O)N/N=C/c3ccc(O)cc3)ccc21,1,-14,2,1,1,.,.
O=C(CSc1ncn[nH]1)NNC(=O)c1ccccc1,.,-8,.,0,.,.,.
CCN(c1ccccc1)S(=O)(=O)c1ccc(F)cc1C,24*,10,-28,1,-2,-3,50*
COc1cccc(CN(CC2CCCO2)S(=O)(=O)c2ccc(S(=O)(=O)N(C)C)cc2)c1 (configuration not stated),14*,-16,8,-2,0,1,17*
Cc1ccc(-c2nc(N3CCOCC3)sc2C(=O)N2CCOCC2)cc1,1,18,-6,2,1,.,.
CCCOc1ccc(CNC(=O)c2ccc3nc(N4CCOCC4)sc3c2)cc1,.,-2,-7,1,.,.,.
CC(C)(C)[C@]1(O)CCN2C[C@H]3c4ccccc4CCc4cccc(c43)[C@@H]2C1,25*,-24,-2,1,-3,-1,42*
Cc1onc(-c2ccccc2Cl)c1C(=O)Nc1cccc(-c2nc3ncccn3c2C)c1,12*,13,-15,0,5,8,13*
COc1ccc(CCNC(=O)c2c[nH]c3ccccc3c2=O)cc1OC,1,-1,-3,-2,1,.,.
O=C(NC1CCCN(Cc2ccc(Cl)cc2)C1)c1c(F)ccc(F)c1F (configuration not stated),.,0,-18,-1,.,.,.
O=C(Cc1ccc(NC2=NC3CS(=O)(=O)CC3S2)cc1)NCCc1ccccc1 (configuration not stated),.,17,-5,0,.,.,.
Cc1ccc(S(=O)(=O)c2c(C)nn(C(C)(C)C)c2OC(=O)C(C)(C)C)cc1,46*,-18,-3,7,4,5,39*
Cc1nnc(-c2ccccc2)c(=O)n1/N=C/c1c(O)ccc2ccccc12,13*,-11,-12,25,15,2,1
COc1ccc([C@H]2N[C@]3(CCCN(Cc4ccc(Br)cc4)C3=O)[C@H]3C(=O)N(Cc4ccccc4)C(=O)[C@@H]23)cc1,.,-5,.,1,.,.,.
CN(CCOc1ccc(Cl)cc1)c1ccc(S(=O)(=O)N2CCCCC2)cn1,45*,-2,-3,3,1,0,47*
O=C1c2ccccc2-c2onc3ccc(N4CCCC4)c1c23,14*,-52,-5,83*,18,51*,39*
COc1cc2oc3ccccc3c2cc1N(CC(=O)N1CCCCC1)S(=O)(=O)c1ccc(C)cc1,179*,-60,1,89*,16,48*,147*

# Screening data: PubChem BioAssay, several laboratories
